# Screening data from PubChem.
# Diaphorase act: counter-screen for diaphorase-based assays: diaphorase activators and chemical reducers | activation factor at 20 µM | 0.005% of 190,000 active | Diaphorase/resazurin coupled assay, resorufin fluorescence, 16 min; active compounds read high; 1 = vehicle wells, 0 = NADH-free wells;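 active means diaphorase activity raised at least twofold by the compound at 20 µM; inactive means activation factor below 2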
#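 Material: purified diaphorase enzyme from Clostridium kluyveri / Medium: HEPES pH 7.4 buffer with MgCl2 and Tween 20 / Schedule: enzyme reaction of 16 min at room temperature / Measured by: resorufin fluorescence, excitation 544 nm, emission 590 nm / Evaluation: rise in resorufin formation, marking diaphorase activation or chemical reduction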
# ATG4B inhibitor: inhibitors of human ATG4B cysteine protease. ATG4B cleavage of LC3-PLA2, NBD-HPC fluorescence, 1 h. inhibition, % at 8.33 µM. 0.51% of 340,000 active; in the data active means inhibition above about 40%
# Diaphorase inh: diaphorase inhibition or chemical oxidation counter-screen | 0.69% of 190,000 active | diaphorase resazurin-to-resorufin fluorescence, NADH, 16 min; bacterial (C. kluyveri) enzyme, not human | inhibition, % at 20 µM;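 active means primary screen inhibition at 20 µM above a set limit, cut at about 50% in these data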;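 further: plate controls were DMSO with full reaction for no effect and wells lacking NADH for full effect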
#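 controls = No-NADH positive control and DMSO neutral control | system = Clostridium kluyveri diaphorase enzyme | timing = reaction incubation of 16 min at room temperature | signal = resorufin fluorescence 544/590 nm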
# CTSL1 counter: cathepsin L1 inhibition, PFM18AAP counter-screen; 0.49% of 300,000 active; AID 1906; recombinant F. hepatica cathepsin L1, Z-Leu-Arg-MCA fluorescence; inhibition, % at 5.96 µM;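 active means inhibition above the mean of all tested compounds plus 3 SD, set per screening campaign, cut at about 17% in these data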;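 further: 0% = plate median of test compound wells and 100% = 1 µM Z-Phe-Ala-diazomethylketone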
# HKDC1 inhibitor: HKDC1 (human) hexokinase inhibition. Q2TB90. recombinant HKDC1, G6PDH/diaphorase resazurin coupled fluorescence. inhibition, % at 20 µM. 0.16% of 340,000 active;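 active means inhibition above about 35% when tested at 20 µM, limit read from the data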;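 further: plate controls were DMSO wells with enzyme for no effect and DMSO wells lacking enzyme for full effect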
#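 Assay system – recombinant HKDC1 (HK5) hexokinase enzyme, produced in-house · Input – HKDC1 at 5 µg/mL · Reagent – glucose plus 1 mM ATP as hexokinase substrates · Timing – 90 min reaction incubation at room temperature, dark · Measured by – G6PDH/diaphorase-coupled fluorescence, 1 mM NADP, 100 µM resazurin, 525/613 nm · Benchmarks – DMSO-enzyme wells negative, buffer-substituted wells positive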
# HKDC1 act conf: confirmation of human HKDC1 activators | 14% of 740 active | shares compounds with HKDC1 inhibitor | recombinant HKDC1, G6PDH/diaphorase resazurin fluorescence; active compounds read low | inhibition, % at 20 µM | AID 504708;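 active means inhibition at or below a set negative limit, negative inhibition meaning the enzyme was activated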
# * marks the source's active call; other numbers are inactive results; . = no result given. Compounds with a hit are over-represented: about 1.4% of the library has one in this group of screens.
SMILES,Diaphorase act,ATG4B inhibitor,Diaphorase inh,CTSL1 counter,HKDC1 inhibitor,HKDC1 act conf
COc1ccccc1C(=O)NCCC(=O)NCc1ccncc1,.,-6,.,.,-7,.
COC(=O)CCC(=O)OC1(C)C(=O)C2=CN(C3CCCC3)C(c3ccc(OC)cc3)=CC2=C(Br)C1=O (stereo not given),.,-13,.,-4,38*,12
CCS(=O)(=O)c1ccccc1C(=O)NC1CCCc2ccccc21 (stereo not given),.,-1,.,-2,-9,.
COC1=CC(=O)C(OC)=C(OC)C1=O,.,-2,.,.,76*,72
CCN(CC(=O)NCc1cccs1)C(=O)c1ccc(N(C)S(=O)(=O)c2ccc(C)cc2)cc1,.,-7,.,.,-4,.
O=C(CN1C(=O)c2ccccc2C1=O)N1CCN(c2ccccc2)CC1,1,-5,1,1,-8,.
O=C(CCOc1ccccc1)N1CCN(S(=O)(=O)c2cccs2)CC1,0.9,-4,13,-5,-9,.
COc1cc(COCC(O)CN2C(C)CCCC2C)cc(OC)c1OC (stereo not given),.,4,.,0,-5,.
N#Cc1c([N+](=O)[O-])cc([N+](=O)[O-])cc1S(=O)(=O)Cc1ccccc1,.,-6,.,.,34,20
COc1cccc(-n2c(N)c(C(=O)Nc3c(C)n(C)n(-c4ccccc4)c3=O)c3nc4ccccc4nc32)c1,.,1,.,1,36*,28
O=C(COC(=O)C12CC3CC(CC(Br)(C3)C1)C2)Nc1ccc2[nH]c(=O)[nH]c2c1,.,-5,.,3,9,.
CC(C)(CO)CNC(=O)CCc1nnc(-c2ccc(-c3ccccc3)cc2)o1,.,-13,.,0,-3,.
N/C(=N\OS(=O)(=O)c1ccc2ccccc2c1)c1cccnc1,0.9,-5,5,2,-8,.
Cc1cc(SCC(=O)c2cccc([N+](=O)[O-])c2)nc(=O)[nH]1,.,-9,.,-2,-54,6
CCOc1ccc(C=NNc2ccc(S(=O)(=O)Nc3ccccc3C(=O)O)cc2[N+](=O)[O-])cc1OC,.,7,.,.,24,.
CC(C)c1nc2oc3c(NCC4CCCO4)ncnc3c2c2c1COC(C)(C)C2 (stereo not given),0.1,-3,90*,.,40*,63
Cc1cc2cc(CCNC(=O)c3ccc(S(=O)(=O)N4CCOCC4)cc3)c(=O)[nH]c2cc1C,0.4,-13,58*,1,41*,45
CCn1c2ccccc2c2nc3cc(S(=O)(=O)N4CCOCC4)ccc3nc21,0.8,4,19,.,-61,-47*
CC(=O)n1cc(N(C(=O)CCl)c2ccccc2)c2ccccc21,.,5,.,-2,35,9
O=C(CCC(=O)c1ccc(F)cc1)OCc1nnc(-c2ccc([N+](=O)[O-])cc2)o1,.,-11,.,.,-4,.
COc1cc(/C=C2\SC(=O)N(c3cccc(Cl)c3)C2=O)cc([N+](=O)[O-])c1O,0.4,3,64*,.,51*,-13
O=C(CCCCCNC(=O)N1CCn2c1nc1ccccc12)NCc1ccc(F)cc1,.,-5,.,1,-2,.
O=C(c1ccc(CS(=O)c2ccc(F)cc2)o1)N1CCN(C2CCCCC2)CC1 (stereo not given),.,1,.,0,3,.
CC(C)C(=O)NC(c1cccc([N+](=O)[O-])c1)c1ccc2cccnc2c1O (stereo not given),.,-5,.,0,-29,.
CCOC(=O)c1c(C)sc2c1N(C(=O)CCl)c1cc(Cl)ccc1S2,0.6,2,40,2,45*,22
SMILES,Diaphorase act,ATG4B inhibitor,Diaphorase inh,CTSL1 counter,HKDC1 inhibitor,HKDC1 act conf
CCOC(=O)c1ccc(NC(=O)CSc2ccc(-c3ccccn3)nn2)cc1,.,1,.,1,37*,31
O=C(Sc1nnc(-c2ccccc2)o1)N1c2ccccc2Sc2ccccc21,0.8,1,24,1,37*,-9
C[n+]1c(-c2ccccc2)cc2c(=Cc3ccc([N+](=O)[O-])cc3)c3ccccc3n21,.,19,.,.,36*,6
C[C@H]1CN([C@@H](C)CO)C(=O)c2cccc(NC(=O)C3CC3)c2O[C@H]1CN(C)S(=O)(=O)c1ccccc1,.,-20,.,.,-7,.
COc1ccc(S(=O)(=O)Nc2ccc(O)c3ccccc23)cc1,0.9,-12,8,-3,46*,51
COc1cc2c(cc1OC)-c1cc(NCc3ccccn3)nc(=O)n1CC2,0.9,-10,9,-2,59*,54
